Test results as given in ChEMBL document CHEMBL1123347, “Topical nonsteroidal antipsoriatic agents. 1. 1,2,3,4-Tetraoxygenated naphthalene derivatives” (J Med Chem, 1986).

Legend:
[1] = Statistical significance (p value) compared to positive control by Students t-test; assay type: ADME
Procedure, shortened: (§1)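 Same arachidonic acid ear-edema model: 2 mg total topical dose in acetone, given 60 min before arachidonic acid, with 8 animals per group. Edema is measured by ear plug weight 1 h after arachidonic acid. p values come from Student's t-test against the concurrent arachidonic acid positive control. Thresholds are given as + (≤0.05) and so on.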

[2] = Partition coefficient (logP); assay type: physicochemical; conditions: octanol/water
Procedure, shortened: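 Lipophilicity (log P) measured by 1-octanol-coated reversed-phase HPLC. The mobile phase is pH 7.4 PBS saturated with 1-octanol, run on RP-18 or C-18 packing. A second system is linked to the first through overlapping series. For the most lipophilic analogues that could not be detected, log P is calculated from Free-Wilson-derived substituent constants assuming additivity.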

[3] = tested on: Mus musculus; assay: Compound was tested for inhibition of arachidonic acid induced mouse ear edema at 2 mg of dose; assay type: functional
Procedure, shortened: (§2)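 Mouse ear edema induced by arachidonic acid (dissolved in acetone at 100 mg/mL). Test agent is applied topically in acetone, 2 mg/0.02 mL per total dose, 60 min before arachidonic acid. Ear edema is read 1 h later as the weight gain of an 8-mm-diameter ear plug. It is compared with acetone-only and arachidonic acid-only controls run in the same experiment. n = 8 per group; percent inhibition is reported as mean.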

[4] = Statistical significance, p values as compared to positive control by students t-test; NS=Not significant; assay type: ADME; procedure, shortened: as §1
[5] = Statistical significance, p values as compared to positive control by students t-test; I=Insoluble; assay type: ADME; procedure, shortened: as §1
[6] = tested on: Mus musculus; assay: Compound was tested for inhibition of arachidonic acid induced mouse ear edema at 2 mg of dose; I=Insoluble; assay type: functional, organism-based; procedure, shortened: as §2

CCCOc1c(OCCC)c(OC(=O)C(C)(C)C)c2cc(Cl)ccc2c1OC(=O)C(C)(C)C
Significance [1]: <= 0.05 | logP [2]: 8.5 | Inhibition [3]: 16%

COc1c(OC)c(OC(C)=O)c2cc(Br)ccc2c1OC(C)=O
Significance [1]: <= 0.001 | logP [2]: 3.39 | Inhibition [3]: 42%

CCC(=O)Oc1c(OC(C)C)c(OC(C)C)c(OC(=O)CC)c2cc(Cl)ccc12
logP [2]: 5.8 | Significance [4]: Not Active | Inhibition [3]: 16%

COc1c(OC)c(OC(=O)C(C)C)c2c(C)cccc2c1OC(=O)C(C)C
logP [2]: 5 | Significance [4]: Not Active | Inhibition [3]: 12%

COc1c(OC)c(OC(=O)C(C)(C)C)c2c(Cl)cccc2c1OC(=O)C(C)(C)C
logP [2]: 6.1 | Significance [4]: Not Active | Inhibition [3]: 6%

COc1c(OC)c(OC(C)=O)c2c(OC)cccc2c1OC(C)=O
Significance [1]: <= 0.01 | logP [2]: 2.43 | Inhibition [3]: 47%

CC(C)(C)C(=O)Oc1c(Oc2ccccc2)c(Oc2ccccc2)c(OC(=O)C(C)(C)C)c2ccccc12
Significance [5]: Insoluble | logP [2]: 7.8 | inhibition [6]: Insoluble

COc1ccc2c(OC(C)=O)c(OC)c(OC)c(OC(C)=O)c2c1
Significance [1]: <= 0.001 | logP [2]: 2.39 | Inhibition [3]: 53%

COc1ccc2c(OC(=O)C(C)(C)C)c(OC)c(OC)c(OC(=O)C(C)(C)C)c2c1
logP [2]: 5.4 | Significance [4]: Not Active | Inhibition [3]: 3%

CC(C)Oc1c(OC(C)C)c(OC(=O)C(C)(C)C)c2cc(Cl)ccc2c1OC(=O)C(C)(C)C
Significance [1]: <= 0.001 | logP [2]: 7.9 | Inhibition [3]: 26%

CCOc1c(OCC)c(OC(C)=O)c2cc(Cl)ccc2c1OC(C)=O
Significance [1]: <= 0.001 | logP [2]: 4 | Inhibition [3]: 38%

COc1c(OC)c(OC(=O)C(C)C)c2cc(Cl)ccc2c1OC(=O)C(C)C
Significance [1]: <= 0.01 | logP [2]: 5.4 | Inhibition [3]: 23%

CCC(=O)Oc1c(OC)c(OC)c(OC(=O)CC)c2c(OC)cccc12
Significance [1]: <= 0.001 | logP [2]: 3.44 | Inhibition [3]: 57%

COc1c(OC)c(OC(=O)C(C)(C)C)c2cc(C)c(C)cc2c1OC(=O)C(C)(C)C
logP [2]: 6.5 | Significance [4]: Not Active | Inhibition [3]: 6%

CCC(=O)Oc1c(OC)c(OC)c(OC(=O)CC)c2cc(Cl)ccc12
Significance [1]: <= 0.001 | logP [2]: 4.3 | Inhibition [3]: 49%

CCCOc1c(OCCC)c(OC(C)=O)c2cc(Cl)ccc2c1OC(C)=O
Significance [1]: <= 0.001 | logP [2]: 5.2 | Inhibition [3]: 50%

CCC(=O)Oc1c(OC)c(OC)c(OC(=O)CC)c2ccccc12
Significance [1]: <= 0.01 | logP [2]: 3.44 | Inhibition [3]: 33%

CCCC(=O)Oc1c(Oc2ccccc2)c(Oc2ccccc2)c(OC(=O)CCC)c2cc(Cl)ccc12
logP [2]: 7.7 | Significance [4]: Not Active | Inhibition [3]: -5%

CCCOc1c(OCCC)c(OC(=O)C(C)C)c2cc(Cl)ccc2c1OC(=O)C(C)C
Significance [1]: <= 0.01 | logP [2]: 7.5 | Inhibition [3]: 28%

COc1c(OC)c(OC(=O)C(C)(C)C)c2ccccc2c1OC(=O)C(C)(C)C
logP [2]: 5.69 | Significance [4]: Not Active | Inhibition [3]: 0%

CC(C)(C)C(=O)Oc1c(Oc2ccccc2)c(Oc2ccccc2)c(OC(=O)C(C)(C)C)c2cc(Cl)ccc12
logP [2]: 8.7 | inhibition [6]: Insoluble

COc1c(OC)c(OC(C)=O)c2cc(C)ccc2c1OC(C)=O
Significance [1]: <= 0.001 | logP [2]: 2.86 | Inhibition [3]: 40%

CCOc1c(OCC)c(OC(=O)C(C)(C)C)c2cc(Cl)ccc2c1OC(=O)C(C)(C)C
Significance [1]: <= 0.001 | logP [2]: 7.4 | Inhibition [3]: 19%

COc1c(OC)c(OC(C)=O)c2c(Cl)cccc2c1OC(C)=O
logP [2]: 3.16 | Significance [4]: Not Active | Inhibition [3]: 11%

CSc1c(SC)c(OC(C)=O)c2cc(Cl)ccc2c1OC(C)=O
Significance [4]: Not Active | Inhibition [3]: -2%

COc1c(OC)c(OC(C)=O)c2cc(C)c(C)cc2c1OC(C)=O
Significance [1]: <= 0.001 | logP [2]: 3.14 | Inhibition [3]: 19%

COc1c(OC)c(OC(=O)C(C)(C)C)c2cc(C)ccc2c1OC(=O)C(C)(C)C
logP [2]: 6.1 | Significance [4]: Not Active | Inhibition [3]: 11%

CCC(=O)Oc1c(OC)c(OC)c(OC(=O)CC)c2c(C)cccc12
Significance [1]: <= 0.01 | logP [2]: 3.9 | Inhibition [3]: 24%

COc1c(OC)c(OC(C)=O)c2ccccc2c1OC(C)=O
Significance [1]: <= 0.05 | logP [2]: 2.39 | Inhibition [3]: 19%

COc1c(OC)c(OC(=O)C(C)C)c2cc(C)c(C)cc2c1OC(=O)C(C)C
Significance [1]: <= 0.001 | logP [2]: 5.3 | Inhibition [3]: 21%

COc1c(OC)c(OC(=O)C(C)(C)C)c2c(OC)cccc2c1OC(=O)C(C)(C)C
Significance [1]: <= 0.01 | logP [2]: 5.6 | Inhibition [3]: 29%

COc1c(OC)c(OC(C)=O)c2c(NC(C)=O)cccc2c1OC(C)=O
logP [2]: 2 | Significance [4]: Not Active | Inhibition [3]: 6%

CCOc1c(OCC)c(OC(=O)CC)c2cc(Cl)ccc2c1OC(=O)CC
Significance [1]: <= 0.001 | logP [2]: 5.2 | Inhibition [3]: 50%

CCOc1c(OCC)c(OC(=O)C(C)C)c2cc(Cl)ccc2c1OC(=O)C(C)C
Significance [1]: <= 0.05 | logP [2]: 6.4 | Inhibition [3]: 11%

COc1c(OC)c(OC(=O)c2ccccc2)c2cc(Cl)ccc2c1OC(=O)c1ccccc1
Significance [1]: <= 0.05 | logP [2]: 6.7 | Inhibition [3]: 18%

COc1c(OC)c(OC(=O)C(C)C)c2ccccc2c1OC(=O)C(C)C
Significance [1]: <= 0.001 | logP [2]: 4.61 | Inhibition [3]: 53%

CC(=O)Oc1c(OC(C)C)c(OC(C)C)c(OC(C)=O)c2cc(Cl)ccc12
Significance [1]: <= 0.001 | logP [2]: 4.6 | Inhibition [3]: 19%

CCC(=O)Oc1c(OC)c(OC)c(OC(=O)CC)c2cc(OC)ccc12
Significance [1]: <= 0.01 | logP [2]: 3.28 | Inhibition [3]: 49%

COc1c(OC)c(OC(C)=O)c2c(C#N)cccc2c1OC(C)=O
Significance [1]: <= 0.01 | logP [2]: 2.51 | Inhibition [3]: 24%

CCCC(=O)Oc1c(OC)c(OC)c(OC(=O)CCC)c2cc(C)c(C)cc12
logP [2]: 5.4 | Significance [4]: Not Active | Inhibition [3]: 14%

COc1c(OC)c(OC(C)=O)c2cc(F)ccc2c1OC(C)=O
Significance [1]: <= 0.001 | logP [2]: 2.75 | Inhibition [3]: 40%

COc1c(OC)c(OC(=O)C(C)(C)C)c2c(C)cccc2c1OC(=O)C(C)(C)C
logP [2]: 6.1 | Significance [4]: Not Active | Inhibition [3]: 10%

CCCOc1c(OCCC)c(OC(=O)CC)c2cc(Cl)ccc2c1OC(=O)CC
Significance [1]: <= 0.001 | logP [2]: 6.4 | Inhibition [3]: 30%

CCCOc1c(OCCC)c(OC(=O)CCC)c2cc(Cl)ccc2c1OC(=O)CCC
logP [2]: 7.6 | Significance [4]: Not Active | Inhibition [3]: 2%

CCCC(=O)Oc1c(OC)c(OC)c(OC(=O)CCC)c2ccccc12
Significance [1]: <= 0.001 | logP [2]: 4.64 | Inhibition [3]: 59%

COc1c(OC)c(OC(C)=O)c2cc(C#N)ccc2c1OC(C)=O
logP [2]: 2.28 | Significance [4]: Not Active | Inhibition [3]: 7%

CCC(=O)Oc1c(Oc2ccccc2)c(Oc2ccccc2)c(OC(=O)CC)c2cc(Cl)ccc12
logP [2]: 6.6 | Significance [4]: Not Active | Inhibition [3]: -15%

CC(C)C(=O)Oc1c(Oc2ccccc2)c(Oc2ccccc2)c(OC(=O)C(C)C)c2cc(Cl)ccc12
logP [2]: 7.7 | Significance [4]: Not Active | Inhibition [3]: 0%

CCC(=O)Oc1c(OC)c(OC)c(OC(=O)CC)c2cc(C)c(C)cc12
Significance [1]: <= 0.001 | logP [2]: 4.2 | Inhibition [3]: 26%

CCCC(=O)Oc1c(OC)c(OC)c(OC(=O)CCC)c2cc(Cl)ccc12
Significance [1]: <= 0.001 | logP [2]: 5.5 | Inhibition [3]: 58%

COc1c(OC)c(OC(=O)C(C)(C)C)c2cc(Cl)ccc2c1OC(=O)C(C)(C)C
logP [2]: 6.6 | Significance [4]: Not Active | Inhibition [3]: 11%

COc1c(OC)c(OC(C)=O)c2c(Sc3ccccc3)cccc2c1OC(C)=O
Significance [1]: <= 0.001 | logP [2]: 4.2 | Inhibition [3]: 42%

CCCCOc1c(OCCCC)c(OC(C)=O)c2cc(Cl)ccc2c1OC(C)=O
Significance [1]: <= 0.01 | logP [2]: 5.9 | Inhibition [3]: 23%

CC(=O)Oc1c(Oc2ccccc2)c(Oc2ccccc2)c(OC(C)=O)c2cc(Cl)ccc12
logP [2]: 5.6 | Significance [4]: Not Active | Inhibition [3]: 5%

COc1c(OC)c(OC(C)=O)c2c(C)cccc2c1OC(C)=O
Significance ([1]; read-out: Significance): < 0.001 | logP [2]: 2.8 | Inhibition [3]: 22%

O=C(Oc1c(Oc2ccccc2)c(Oc2ccccc2)c(OC(=O)c2ccccc2)c2cc(Cl)ccc12)c1ccccc1
logP [2]: 8.7 | Significance [4]: Not Active | Inhibition [3]: -1%

CCC(=O)Oc1c(OC)c(OC)c(OC(=O)CC)c2cc(C)ccc12
Significance [1]: <= 0.001 | logP [2]: 3.9 | Inhibition [3]: 39%
